CHOP inh = inhibitors of CHOP induction in ER stress response. CHO-K1 CHOP-promoter luciferase, tunicamycin-induced, 15-18 h. inhibition, % at 10 µM. hit rate 3.8% among 220,000. AID 2732;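 active means compounds that reduced the stress-induced luciferase reporter signal by more than about 70% of percent inhibition, limit read from the data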;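 further: 0% = tunicamycin plus vehicle and 100% = wells without tunicamycin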
XBP1 UPR activ = activators of adaptive arm of unfolded protein response (XBP1). CHO-XBP1 luciferase reporter, IRE1-XBP1 UPR activation, luminescence; percent of tunicamycin response, DMSO as zero. activation, % at 20 µM. hit rate 0.33% among 330,000. AID 463104;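 active means versus positive control, 20 µM dose yields 30% or more activation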;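 further: 100% = tunicamycin at 10 µg/mL and 0% = DMSO only wells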
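Material: CHO cell line with stable XBP1 luciferase reporter; buffer or medium: F12 medium containing 10% fetal bovine serum; compound: single point, 20 µM final compound, 1% DMSO; incubation: 6 h treatment, 37 °C; measured by: glow luminescence from Steady-Glo reagent; evaluation: activation, % of tunicamycin; control set: tunicamycin high, DMSO low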
697 NFkB inh = inhibitors of the PMA/ionomycin-induced NF-kB reporter in 697 B cells; 697 B-cell NF-kB luciferase reporter, 16 h; inhibition, % at 4 µM; hit rate 0.33% among 330,000; in the data active means inhibition above about 35%
CHOP UPR activ = apoptotic UPR (CHOP) activation. CHO-CHOP luciferase reporter, luminescence; percent of tunicamycin response over DMSO baseline. hit rate 0.34% among 330,000. activation, % at 10 µM. AID 449763;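 active means at 10 µM dose, activation of 40% or more, normalized to positive control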;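 further: 100% = tunicamycin at 10 µg/mL and 0% = DMSO alone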
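Material: CHO-CHOP cells, stable luciferase reporter of PERK-eIF2a-CHOP signalling; quantity: 500 reporter cells seeded per well; buffer or medium: F12 medium containing 10% fetal bovine serum; compound: one dose, 10 µM in 0.5% DMSO; incubation: 6 h compound treatment, 37 °C; measured by: Steady-Glo luciferase luminescence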
Jurkat NFkB inh = lowers PMA/ionomycin-induced NF-kB signal in Jurkat cells; PMA/ionomycin-induced NF-kB luciferase reporter, luminescence; inhibition, % at 4 µM; hit rate 0.53% among 330,000; in the data active means inhibition above about 50%
Numbers without * were called inactive. Only a selection was taken, and hits are over-represented in it overall.

How did CCN(CC)C(=S)Oc1ccc(Cl)cc1Cl do in these assays?
CHOP inh: 22; XBP1 UPR activ: 2; 697 NFkB inh: -5; CHOP UPR activ: 2; Jurkat NFkB inh: 11

Results for Cc1nc(N/N=C/c2ccccn2)sc1C ?
CHOP inh: 86*

How did Cc1cc(NC(=O)CCCN2C(=O)/C(=C\c3cccs3)SC2=S)no1 do in these assays?
CHOP inh: 70*; XBP1 UPR activ: 5; 697 NFkB inh: 5; CHOP UPR activ: 1; Jurkat NFkB inh: 12

What do the screens show for `O=C(NC1CC1)C1CC(=O)N(c2ccc(F)cc2)C1` (stereo not given)?
XBP1 UPR activ: -3; 697 NFkB inh: -17; CHOP UPR activ: 1; Jurkat NFkB inh: 11

What do the screens show for `COc1ccc(CNc2nc(-c3cccnc3)nn2C(=O)CC(C)C)cc1`?
CHOP inh: 84*; XBP1 UPR activ: -5; 697 NFkB inh: 6; CHOP UPR activ: 0; Jurkat NFkB inh: 5

What do the screens show for `Cc1occc1C(=O)N/N=C/c1ccc(OCc2ccccc2)cc1`?
CHOP inh: 71*; XBP1 UPR activ: 2; 697 NFkB inh: -44; CHOP UPR activ: 2; Jurkat NFkB inh: -61

How did COc1cc(C(=O)NNC(=O)CN2C(=O)NC(C)(c3ccc(C)cc3)C2=O)cc(OC)c1OC (stereo not given) do in these assays?
XBP1 UPR activ: 0; 697 NFkB inh: 14; CHOP UPR activ: 0; Jurkat NFkB inh: 1

What do the screens show for `O=C(Nc1ccccc1)Nc1cccc(Cl)c1Cl`?
CHOP inh: 15; XBP1 UPR activ: 1; 697 NFkB inh: -62; CHOP UPR activ: 4; Jurkat NFkB inh: -36

How did O=c1[nH]c(NCc2ccccc2)nc2c1CCC2 do in these assays?
CHOP inh: 10; XBP1 UPR activ: 0; 697 NFkB inh: 10; CHOP UPR activ: 0; Jurkat NFkB inh: -7

What do the screens show for `Cc1cc(C(=O)OCC(=O)Nc2nc(-c3ccccc3)cs2)c(C)o1`?
CHOP inh: 94*; XBP1 UPR activ: -1; 697 NFkB inh: 2; CHOP UPR activ: 0; Jurkat NFkB inh: -8

How did CCOC(=O)c1cc2c3ccccc3n(CC)c2nc1N do in these assays?
CHOP inh: 73*; XBP1 UPR activ: 4; 697 NFkB inh: 5; CHOP UPR activ: -3; Jurkat NFkB inh: -7

What do the screens show for `COc1ccc(-c2onc(C)c2-c2ccc(C(=O)OC(C)C)o2)c(O)c1`?
CHOP inh: 82*; XBP1 UPR activ: -2; 697 NFkB inh: 6; CHOP UPR activ: -1; Jurkat NFkB inh: 4

How did NC(=O)c1cccn1-c1ncc(C(F)(F)F)cc1Cl do in these assays?
CHOP inh: 7; XBP1 UPR activ: -3; 697 NFkB inh: 19; CHOP UPR activ: -1; Jurkat NFkB inh: -48

Results for CC(C)(C)C1CCc2c(sc(NC(=O)CSc3ncn[nH]3)c2C#N)C1 (stereo not given) ?
CHOP inh: 63; XBP1 UPR activ: -2; 697 NFkB inh: -11; CHOP UPR activ: 0; Jurkat NFkB inh: -10

What do the screens show for `CCCC[C@@H](CNC)NC[C@H](NCCCCC1CCCCC1)C(C)C`?
XBP1 UPR activ: 25; 697 NFkB inh: -6; CHOP UPR activ: 6; Jurkat NFkB inh: 6

What do the screens show for `COc1ccccc1OCCNC(=O)CSC(=S)N1CCCC1`?
XBP1 UPR activ: 1; 697 NFkB inh: 2; CHOP UPR activ: 1; Jurkat NFkB inh: 6

How did CCCCCCCC[n+]1cccc2c3ccccc3ccc21 do in these assays?
CHOP inh: 47; XBP1 UPR activ: 4; 697 NFkB inh: 18; CHOP UPR activ: 10; Jurkat NFkB inh: 47

What do the screens show for `CC(=O)c1cccc(N(CC(=O)Nc2ccccc2C(=O)N2CCCC2)S(C)(=O)=O)c1`?
XBP1 UPR activ: -5; 697 NFkB inh: 23; CHOP UPR activ: 1; Jurkat NFkB inh: 0

What do the screens show for `N#CC(C#N)=C/C(C#N)=C(/N)N1CCN(c2ccc(Cl)cc2)CC1`?
CHOP inh: 80*; XBP1 UPR activ: 0; 697 NFkB inh: -25; CHOP UPR activ: 3; Jurkat NFkB inh: -10

How did O=C(NCc1cccnc1)/C(=C\c1ccc(-c2ccc(Cl)c(Cl)c2)o1)S(=O)(=O)c1ccccc1 do in these assays?
CHOP inh: 110*

What do the screens show for `COc1ccc(OC)c(NC(=O)Cn2nc(C)c3ccccc3c2=O)c1`?
XBP1 UPR activ: -4; 697 NFkB inh: -8; CHOP UPR activ: 0; Jurkat NFkB inh: -8

Results for CCCCCN(C(=O)CCC(=O)OCC(=O)N1CCC(C)CC1)c1c(N)n(CCCC)c(=O)[nH]c1=O ?
XBP1 UPR activ: 0; 697 NFkB inh: 11; CHOP UPR activ: -2; Jurkat NFkB inh: -12

Results for CNS(=O)(=O)c1cccc(C(=O)OCc2cc(Cl)cc3c2OCOC3)c1 ?
CHOP inh: 75*; XBP1 UPR activ: 0; 697 NFkB inh: 22; CHOP UPR activ: 1; Jurkat NFkB inh: 13

Results for CCC(C)c1nc2ccsc2c(N2CCOC2=O)c1-c1ccccc1 (stereo not given) ?
XBP1 UPR activ: -1; 697 NFkB inh: 6; CHOP UPR activ: -1; Jurkat NFkB inh: 3

Results for Cc1cccc(C(=O)NCc2nnc3c4ccccc4c(-c4ccccc4)nn23)c1 ?
CHOP inh: 14; XBP1 UPR activ: 4; 697 NFkB inh: -27; CHOP UPR activ: 1; Jurkat NFkB inh: -11

Results for COc1ccc(-n2cc(-c3ccccc3)c3c(N4CC(C)OC(C)C4)ncnc32)cc1 (stereo not given) ?
CHOP inh: 73*; XBP1 UPR activ: 3; 697 NFkB inh: -24; CHOP UPR activ: 1; Jurkat NFkB inh: -5

Results for Cc1cccc2cc(CN(Cc3ccc(F)cc3)C(=O)N(C)C)c3nnnn3c12 ?
CHOP inh: 90*; XBP1 UPR activ: -3; 697 NFkB inh: -29; CHOP UPR activ: -1; Jurkat NFkB inh: -4

What do the screens show for `COc1ccc(Nc2oc(-c3ccc(Cl)cc3)nc2C#N)cc1`?
CHOP inh: 85*; XBP1 UPR activ: 4; 697 NFkB inh: -91; CHOP UPR activ: 3; Jurkat NFkB inh: 10

What do the screens show for `CCOC(=O)CNC(=O)CCc1nnc2ccc(N3CCC(C)CC3)nn12`?
XBP1 UPR activ: -4; 697 NFkB inh: 12; CHOP UPR activ: 3; Jurkat NFkB inh: 9

Results for COc1cccc(CC(=O)OCC(=O)NC(=O)c2ccc(OC(F)F)cc2)c1 ?
XBP1 UPR activ: -2; 697 NFkB inh: -47; CHOP UPR activ: 0; Jurkat NFkB inh: -9

How did Cc1cc(N=Cc2c(O)n(-c3ccc4c(c3)OCO4)c(=O)c3ccccc23)ccn1 do in these assays?
CHOP inh: 94*; XBP1 UPR activ: -1; 697 NFkB inh: -5; CHOP UPR activ: 1; Jurkat NFkB inh: 4

Results for O=C(Nc1ccc(Cl)cc1)Nc1ccc(Cl)c(Cl)c1 ?
XBP1 UPR activ: 7; 697 NFkB inh: -99; CHOP UPR activ: 10; Jurkat NFkB inh: -77

What do the screens show for `Cc1ccc(NC2=C(Cl)C(=O)OC2OC(=O)c2ccccc2)c(C)c1` (stereo not given)?
CHOP inh: 74*; XBP1 UPR activ: -4; 697 NFkB inh: 10; CHOP UPR activ: 0; Jurkat NFkB inh: 0

Source: PubChem BioAssay
